Compound activity as filed in PubChem.
Only some compounds are listed: those with a hit (about 0.99% of all), similar ones and a draw of the others.
STK33 inh – inhibitors of purified STK33 kinase, primary screen, biochemical, ADP-Glo luminescence, homogeneous, cell-free | inhibition, % at 10 µM | actives 0.073% (n = 320,000) | MBP phosphorylation | Serine/threonine-protein kinase 33 (Homo sapiens), Q9BYT3;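 active means inhibition at or above 25%, using the most active replicate where run in duplicate; inactive means inhibition below 25%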
Rin1-Abl PPI inh – inhibitors of Rin1-Abl protein binding, primary screen, biochemical, TR-FRET | inhibition, % at 7.35 µM | Tyrosine-protein kinase ABL1 (Homo sapiens) + Ras and Rab interactor 1 (Homo sapiens), … | AID 588664, 2011 | actives 0.4% (n = 360,000); in the data active means inhibition above about 5%, passing the limit was not always enough
Target sequence (P00519 whole entry, looked up): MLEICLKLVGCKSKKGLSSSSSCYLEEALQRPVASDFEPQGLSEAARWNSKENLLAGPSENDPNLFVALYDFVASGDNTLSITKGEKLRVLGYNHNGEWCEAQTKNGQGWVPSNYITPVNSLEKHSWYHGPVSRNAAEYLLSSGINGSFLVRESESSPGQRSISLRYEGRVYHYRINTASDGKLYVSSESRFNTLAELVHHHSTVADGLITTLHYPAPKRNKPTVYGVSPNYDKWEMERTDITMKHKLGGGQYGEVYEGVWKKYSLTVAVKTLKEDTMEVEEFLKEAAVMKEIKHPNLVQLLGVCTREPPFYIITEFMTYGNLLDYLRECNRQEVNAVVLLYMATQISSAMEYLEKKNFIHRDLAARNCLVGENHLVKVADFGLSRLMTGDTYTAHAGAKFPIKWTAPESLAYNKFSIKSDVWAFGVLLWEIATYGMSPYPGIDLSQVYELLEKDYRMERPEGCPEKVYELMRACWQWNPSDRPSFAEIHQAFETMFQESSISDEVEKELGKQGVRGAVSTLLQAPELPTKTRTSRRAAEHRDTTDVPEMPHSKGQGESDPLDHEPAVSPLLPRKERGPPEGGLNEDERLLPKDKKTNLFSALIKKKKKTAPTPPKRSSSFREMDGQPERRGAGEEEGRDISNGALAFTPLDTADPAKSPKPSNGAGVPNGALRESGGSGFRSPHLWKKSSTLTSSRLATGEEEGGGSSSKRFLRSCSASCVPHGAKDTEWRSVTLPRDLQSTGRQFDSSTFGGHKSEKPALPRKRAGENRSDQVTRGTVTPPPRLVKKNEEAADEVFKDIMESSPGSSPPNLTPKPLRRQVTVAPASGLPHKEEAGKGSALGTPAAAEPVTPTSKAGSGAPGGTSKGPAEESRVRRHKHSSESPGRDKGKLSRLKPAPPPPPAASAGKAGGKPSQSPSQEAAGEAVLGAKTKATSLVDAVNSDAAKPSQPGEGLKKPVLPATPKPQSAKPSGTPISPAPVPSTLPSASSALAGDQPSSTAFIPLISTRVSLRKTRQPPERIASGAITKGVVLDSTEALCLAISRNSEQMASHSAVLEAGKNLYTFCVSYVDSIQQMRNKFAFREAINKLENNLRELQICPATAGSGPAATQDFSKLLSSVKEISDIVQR
Target sequence (Q13671 whole entry, looked up): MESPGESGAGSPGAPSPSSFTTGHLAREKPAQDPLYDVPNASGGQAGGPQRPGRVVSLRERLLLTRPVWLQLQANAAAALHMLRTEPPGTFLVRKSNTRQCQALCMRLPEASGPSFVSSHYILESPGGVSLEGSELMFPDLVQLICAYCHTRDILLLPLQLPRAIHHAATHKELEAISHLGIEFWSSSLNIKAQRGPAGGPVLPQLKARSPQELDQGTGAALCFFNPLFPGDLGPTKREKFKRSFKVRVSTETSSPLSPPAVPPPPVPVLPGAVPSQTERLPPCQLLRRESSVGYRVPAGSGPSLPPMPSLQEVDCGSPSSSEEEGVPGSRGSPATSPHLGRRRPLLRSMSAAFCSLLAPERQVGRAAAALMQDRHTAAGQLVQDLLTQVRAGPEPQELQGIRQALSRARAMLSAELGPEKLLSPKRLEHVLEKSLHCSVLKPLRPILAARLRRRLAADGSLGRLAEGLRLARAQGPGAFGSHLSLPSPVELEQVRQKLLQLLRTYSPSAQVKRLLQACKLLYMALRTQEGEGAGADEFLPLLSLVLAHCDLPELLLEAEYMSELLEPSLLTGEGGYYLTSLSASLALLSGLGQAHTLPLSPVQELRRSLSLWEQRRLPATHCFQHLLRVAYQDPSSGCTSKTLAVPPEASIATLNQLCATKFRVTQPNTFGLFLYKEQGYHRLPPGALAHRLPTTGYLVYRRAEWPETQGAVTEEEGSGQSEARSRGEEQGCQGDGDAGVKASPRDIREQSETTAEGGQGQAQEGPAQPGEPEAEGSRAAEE
Arrestin-AP2 inh – inhibitors of beta-arrestin/AP2 binding, primary screen, biochemical, GPCR trafficking, flow cytometry | AID 504490, 2011 | inhibition, % at 10 µM | FITC-arrestin peptide / GST-AP2 beads; AP2 beta2 appendage carries R879A mutation | actives 0.31% (n = 340,000);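 active means inhibition above a set limit, near 3 SD of compounds lacking own fluorescence, cut at about 54% in these data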;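 further: plate controls were DMSO wells for no effect and 5 µM unlabelled arrestin peptide for full effect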
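System: GST-AP2 R879A glutathione beads | Also added: FITC-arrestin peptide, 50 nM | Times: 12 min plus 1 h, RT | Signal: Bead flow cytometry, FITC channel | Buffer or medium: PBS with 0.05% Tween 20 and 0.1% BSA | Read-out basis: Percent drop in bead-associated FITC signal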
DYRK1A inh – rat Dyrk1A kinase inhibitors, primary screen, biochemical, single point, plate reader; actives 0.43% (n = 310,000); AID 504441, 2011; Dual specificity tyrosine-phosphorylation-regulated kinase 1A (Rattus norvegicus), Q63470; inhibition, % at 12.5 µM; ADP-Glo luminescence, NFATc1 peptide; in the data active means inhibition above about 50%;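 further: plate controls were vehicle with enzyme for no effect and no enzyme for full effect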
GSK3B inh – human GSK3beta kinase inhibitors, primary screen, biochemical, cell-free homogeneous, HTS; Glycogen synthase kinase-3 beta (Homo sapiens), P49841; GST-GSK3beta kinase, ADP-Glo luminescence, 60 min; stronger effect = lower value; activity score (negative = inhibition), % at 10 µM; actives 0.038% (n = 300,000);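 active means more than half of replicate wells score below -50%, meaning over 50% inhibition versus plate controls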;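 further: 0% = median DMSO wells and -100% = median GW8510 positive control wells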
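Assay system: GST-fused GSK3beta enzyme, cell-free / Medium: Tris pH 7.5 buffer with MgCl2, DTT, BSA, heparin / Also added: peptide substrate plus 25 µM ATP (final) / Compound: 10 µM single point / Timing: kinase reaction with compound 60 min at room temperature / Detection: ADP-Glo luminescence / Benchmarks: DMSO neutral wells and GW8510 at 20 µM as positive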
GSK3A inh – blockers of GSK3A enzyme activity – biochemical, luminescence, cell-free homogeneous, HTS, primary screen; AID 2650, 2010; inhibition, % at 10 µM; actives 0.1% (n = 320,000); Glycogen synthase kinase-3 alpha (Homo sapiens), P49840; GSK-3 alpha kinase, ADP-Glo luminescence, 60 min;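 active means more than half of replicates show inhibition above 20%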;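 further: GST-tagged GSK-3 alpha with peptide substrate and 25 µM ATP; 0% = DMSO neutral wells and 100% = GW8510 positive control wells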
Rin1 Abl conf – Rin1-Abl binding inhibitor retest, confirmation, biochemical, TR-FRET; shares compounds with Rin1-Abl PPI inh; purified proteins; inhibition, % at 7.35 µM; actives 49% (n = 1,300)
GFP quench – GFP fluorescence inhibitors and quenchers, artefact control for Rin1-Abl interaction inhibitor project, biochemical | actives 8.5% (n = 1,300) | shares compounds with Rin1-Abl PPI inh | inhibition, % at 6.75 µM | inhibitors/quenchers counterscreen | AID 602125, 2011;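 further: ABL1-eGFP fusion protein alone without its partner RIN1-SBP; 0% = protein with vehicle and 100% = wells lacking protein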
GFP quench dose – GFP fluorescence inhibitors and quenchers, dose response, artefact control for Rin1-Abl interaction inhibitor project, biochemical; 230 tested, under 10 active; IC50, µM; GFP fluorescence interference/quenching counterscreen; AID 602182, 2012; shares compounds with Rin1-Abl PPI inh; call rule not given here;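 further: ABL1-eGFP fusion protein alone without its RIN1 binding partner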
Starred values were filed as active, the others as inactive; nt = no result given. Unless noted, no stated cut-off is given here; in the data, active means inhibition above about 6.5%; inactive means the rest.

SMILES	STK33 inh	Rin1-Abl PPI inh	Arrestin-AP2 inh	DYRK1A inh	GSK3B inh	GSK3A inh	Rin1 Abl conf	GFP quench	others
O=C(C[C@H]1C[C@H](C(=O)N2CCCCC2)[C@@]2(CCc3ccccc3)c3[nH]c4ccc(Cl)cc4c3CCN2C1=O)NCCN1CCOCC1	nt	-3	4	nt	nt	nt	nt	nt
COc1ccc(NC(=S)N(CCCN2CCCC2)Cc2cccs2)cc1	-1	1	-7	-7	-3	-1	nt	nt
CNC(=O)C[C@H]1C(=O)N(Cc2ccccc2)C[C@@H]1Cc1ccccc1	nt	8.2*	nt	nt	nt	nt	0	-1
CC(C)n1cnc2c(NCc3ccccc3)nc(NCc3ccccc3)nc21	-1	4	14	19	-4	0	nt	nt
CC(C)(C)CC(C)(C)c1ccc(OCCOCC[N+](C)(C)Cc2ccccc2)cc1	0	1	1	3	nt	18	nt	nt
CC(C)c1nc2oc3c(NCCO)ncnc3c2c2c1COC(C)(C)C2	1	7.7*	7	-8	5	0	7.7*	1
CC(=O)Nc1ccc(S(=O)(=O)N(C)CC(=O)N2CCN(C(=O)c3ccco3)CC2)cc1	-2	0	0	-2	nt	-2	nt	nt
Cc1ccc(C(=O)NC2CCN(S(=O)(=O)c3ccccc3F)CC2)cc1	2	0	1	-6	1	0	nt	nt
OC[C@@H]1CN(Cc2ccc(-c3ccccc3)cc2)C[C@H](n2cnc3c(NCc4ccco4)ncnc32)O1	nt	10*	nt	nt	nt	nt	6.7*	-1
c1ccc(CNc2nc(NCCc3ccncc3)c3sccc3n2)cc1	nt	20*	nt	nt	nt	nt	10*	0
NC(=O)COC(=O)CCCSc1nc2ccccc2s1	-1	11*	6	nt	-3	2	11*	1
CCOc1cc(N2CCOCC2)c(OCC)cc1NC(=O)c1nn(CC)c(=O)c2ccccc12	1	1	18	nt	nt	-3	nt	nt
CCOC(=O)c1ccc(NC(=O)COc2ccccc2CNCCO)cc1	-1	13*	14	-5	2	0	23*	-1	GFP quench dose=>68
O=C(CCCn1c(=O)[nH]c2ccsc2c1=O)Nc1ccc(F)cc1	0	-1	-1	1	2	1	nt	nt
CCCn1c(N)c(C(=O)COC(=O)CNC(=O)c2ccc(C)c(C)c2)c(=O)n(C)c1=O	nt	9.4*	-5	0	nt	nt	0	-4
Cc1nnc(SCCOc2ccccc2)s1	-1	11*	10	-2	3	1	7.9*	1
Cc1cc(C)c(NC(=O)CNC(=O)COC(=O)CN2C(=O)NC3(CCCC3)C2=O)c(C)c1	0	0	2	14	1	3	nt	nt
Nc1nc(-c2ccc([N+](=O)[O-])cc2)cc(=O)[nH]1	nt	13*	-3	6	nt	nt	11*	0
CCOC(=O)CCCCC(=O)c1[nH]c(=O)[nH]c1CSCCO	2	78*	7	-8	-2	0	82*	0	GFP quench dose=>68
CCN(CC)CCCNC(=O)C1c2ccccc2Oc2ccccc21	0	5.0*	1	1	1	0	1	-1
O=C(C[n+]1cc[nH]c1)c1ccc(Cl)cc1	-1	2	-27	14	1	-3	nt	nt
CCCCN1C(=O)N(C)C2NC(=O)NC21 (configuration not stated)	-1	66*	0	-7	0	-1	76*	1	GFP quench dose=>67
O=C(NN=C(c1ccccc1)c1ccccc1)C(CCl)C1CCCCC1 (configuration not stated)	-1	-3	20	7	nt	-2	nt	nt
COc1ccc(CN(CCC(c2ccc(F)cc2)C2CCOC(C)(C)C2)C(=O)c2ccco2)cc1 (configuration not stated)	-6	5.5*	8	1	0	0	18*	0
COCC(=O)OC1CCn2c1nc1c2C(=O)C(C)=C(NC(C)=O)C1=O (configuration not stated)	nt	18*	10	nt	nt	nt	16*	1
SMILES	STK33 inh	Rin1-Abl PPI inh	Arrestin-AP2 inh	DYRK1A inh	GSK3B inh	GSK3A inh	Rin1 Abl conf	GFP quench	others
COc1ccc(CNC(=O)C2(C)Cc3c(-c4cccc(C(N)=O)c4)ccnc3O2)cc1OC (configuration not stated)	nt	11*	nt	nt	nt	nt	7.2*	0
CCN(CC(=O)Nc1ccc(NC(C)=O)cc1)C(=O)c1ccc(Sc2nncn2C)c([N+](=O)[O-])c1	nt	9.7*	nt	nt	nt	nt	0	0
O=C(c1ccccc1)c1ccc(OCC(O)CN2CCN(S(=O)(=O)N3CCCCC3)CC2)cc1 (configuration not stated)	nt	6.7*	12	8	-2	nt	0	0
Cc1ccc(NC2CCCN(C(=O)CCC(=O)c3ccccc3)C2)cc1C (configuration not stated)	nt	1	6	-6	1	nt	nt	nt
c1ccc(-c2nnc(SCc3ccncc3)o2)cc1	nt	-3	nt	nt	nt	nt	nt	nt
C=C(C)Cn1c(C(C)NC(=O)CCC)nc2ccccc21 (configuration not stated)	-1	8.6*	7	-2	2	-1	-1	0
COc1ccc(-n2c(Cc3cccn3C)nnc2SCC(=O)Nc2cccc(NC(C)=O)c2)cc1	-1	9.1*	2	6	0	-3	-3	0
Cc1ccc(SCC(=O)NNC(=O)CCS(=O)(=O)c2ccccc2)cc1	-1	-1	9	nt	nt	-2	nt	nt
CN(C)c1ccc(/C=N/NC(=O)c2ccccc2O)o1	0	0	18	1	0	-1	nt	nt
COc1ccc(CC(=O)O/N=C(\N)c2ccccc2)cc1OC	0	-3	5	0	3	-1	nt	nt
CN(C)C1(CNC(=O)C2CCN(S(=O)(=O)c3c(Cl)cccc3Cl)CC2)CCCCC1	-2	0	-8	-6	5	1	nt	nt
CC1CCCN(S(=O)(=O)c2ccc(C(=O)Nc3nnc(C4=COCCO4)o3)cc2)C1 (configuration not stated)	0	-5	-1	0	2	-2	nt	nt
